Source: PubChem BioAssay (several laboratories)
HSP90 inh: blocks HSP90-mediated luciferase refolding in reticulocyte lysate | Rabbit reticulocyte lysate, luciferase refolding luminescence, 3 h | inhibition, % at 5.6 µM | 290,000 tested, 0.91% active | AID 1789;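 active = inhibition above the screen-wide mean plus 3 SD, computed separately per campaign, cut at about 16% in these data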;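 also: 0% = DMSO wells and 100% = 60 µM geldanamycin wells; inhibitors lower the luminescence because luciferase stays unfolded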
SENP8 block-1: inhibitors of human SENP8 protease; Q96LD8; recombinant SENP8, Nedd8 substrate fluorescence; inhibition, % at 20 µM; 360,000 tested, 0.64% active; AID 602440; in the data active = inhibition mostly above about 40%, no sharp cut-off; inactive = mostly below about 27%
SENP6 inh: inhibitors of human SENP6 protease | Q9GZR1 | Recombinant SENP6 catalytic domain, aminoluciferin luminescence | inhibition, % at 10 µM | 330,000 tested, 1.8% active;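 active = inhibition above about 50% at the single tested dose, limit read from the data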;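 also: plate controls were DMSO wells with enzyme for no effect and DMSO wells lacking enzyme for full effect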
SENP8 block-2: SENP8 protease inhibition; Q96LD8; purified SENP8, Z-RLRGG-aminoluciferin cleavage, luminescence; inhibition, % at 10 µM; 330,000 tested, 1.2% active; in the data active = inhibition above about 50%
SENP7 block: blocks the human protease SENP7; Q9BQF6; recombinant SENP7, Z-RLRGG-aminoluciferin luminescence, 40 min; inhibition, % at 5 µM; 330,000 tested, 1.5% active; AID 434973;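 active = inhibition above about 50% at the single test dose, limit read from the data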;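 also: plate controls were DMSO with enzyme for no effect and no enzyme buffer wells for full effect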
Target sequence (Q9BQF6 706-1050 limits assumed): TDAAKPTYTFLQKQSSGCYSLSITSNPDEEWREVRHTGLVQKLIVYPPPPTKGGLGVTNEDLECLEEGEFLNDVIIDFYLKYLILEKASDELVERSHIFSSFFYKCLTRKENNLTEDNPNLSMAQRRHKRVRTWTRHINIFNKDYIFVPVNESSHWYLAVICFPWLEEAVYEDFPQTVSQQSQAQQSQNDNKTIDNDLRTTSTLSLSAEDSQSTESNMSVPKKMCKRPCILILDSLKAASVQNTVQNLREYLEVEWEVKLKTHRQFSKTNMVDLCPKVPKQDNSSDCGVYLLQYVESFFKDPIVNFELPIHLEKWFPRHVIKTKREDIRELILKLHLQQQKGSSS
SENP1 inh: blocks the human SENP1 SUMO protease catalytic domain; recombinant SENP1 catalytic domain, CyPet-SUMO1-YPet FRET cleavage; inhibition, % at 10 µM; 360,000 tested, 0.21% active; AID 624204;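 active = inhibition at least 30% at 10 µM, raw YFP signal under a set limit, fluorescence ratio 0.5 to 1.5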;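 also: 0% = enzyme with DMSO and 100% = no enzyme wells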
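Compound: 10 µM single point, 0.5% DMSO; Test system: hSENP1 catalytic domain, recombinant; Timing: 50 min reaction at room temperature; Technique: FRET, CFP and YFP emission; Control set: no-enzyme wells low, DMSO-plus-enzyme wells high control.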
HSP90 inh confirm: HSP90 inhibition, confirmation assay; shares compounds with HSP90 inh; rabbit reticulocyte lysate, luciferase refolding luminescence, 3 h; inhibition, % at 5.9 µM; 2,300 tested, 64% active; AID 1846; in the data active = inhibition above about 18%;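 also: 0% = vehicle wells and 100% = reference inhibitor wells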
FLuc counter: firefly luciferase inhibition, HSP90 counter-screen. shares compounds with HSP90 inh. purified native firefly luciferase, luminescence. inhibition, % at 5.9 µM. 2,300 tested, 48% active. AID 1847;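 active = inhibition above the mean inhibition of all tested sample wells plus 3 SD, cut at about 10% in these data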;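 also: 0% = DMSO with luciferase and 100% = wells lacking luciferase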
SENP8 conf: human SENP8 inhibition, confirmed. AID 488912. shares compounds with SENP7 block. Recombinant SENP8, Z-RLRGG-aminoluciferin luminescence, 60 min. inhibition, % at 12.5 µM. 6,200 tested, 40% active;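 active = mean inhibition across replicates above about 50%, limit read from the data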
SENP6 confirm: confirmation of human SENP6 protease inhibitors; shares compounds with SENP7 block; recombinant SENP6, Z-RLRGG-aminoluciferin luminescence; inhibition, % at 12.5 µM; 6,200 tested, 58% active
SENP7 conf: human SENP7 inhibition, confirmed. shares compounds with SENP7 block. recombinant SENP7, Z-RLRGG-aminoluciferin luminescence, 40 min. inhibition, % at 12.5 µM. 6,200 tested, 69% active
Casp3 select: caspase-3 inhibition (SENP selectivity assay); shares compounds with SENP7 block; purified caspase-3, Z-DEVD-aminoluciferin luminescence, 60 min; inhibition, % at 12.5 µM; 6,200 tested, 60% active;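 active = mean inhibition above about 50%, limit read from the data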;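 also: plate controls were enzyme with DMSO for no effect and wells without caspase-3 for full effect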
Target sequence (P42574 28-227 limits assumed): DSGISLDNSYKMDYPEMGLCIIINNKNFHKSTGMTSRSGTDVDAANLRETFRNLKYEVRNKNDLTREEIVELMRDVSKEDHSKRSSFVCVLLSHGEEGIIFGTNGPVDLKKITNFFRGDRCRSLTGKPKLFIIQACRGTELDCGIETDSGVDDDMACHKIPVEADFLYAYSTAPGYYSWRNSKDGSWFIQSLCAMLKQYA
Luc interf: interferes with luciferase luminescence in SENP counter-screen; shares compounds with SENP7 block; Pre-incubated SENP8/Z-RLRGG-aminoluciferin, luciferase luminescence interference; inhibition, % at 12.5 µM; 6,200 tested, 39% active; AID 488919;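 active = mean inhibition above about 50% when retested at one dose, limit read from the data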;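 also: plate controls were DMSO wells with completed reaction for no effect and substrate without enzyme for full effect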
Active calls of the source: *; nt = not tested or not shown. Sampled rows, rich in hits. Any-hit rate of the full collection: about 2.9%.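 The calls were made as follows, unless noted: active = mean inhibition above about 50% in the one-dose retest (limit read from the data); inactive = the rest.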

SMILES | HSP90 inh | SENP8 block-1 | SENP6 inh | SENP8 block-2 | SENP7 block | SENP1 inh | HSP90 inh confirm | FLuc counter | SENP8 conf | SENP6 confirm | SENP7 conf | Casp3 select | Luc interf
O=C1C=C(c2cccc(Cl)c2)C[C@@H](c2ccc3c(c2)OCO3)C1 | nt | 7 | -5 | 2 | 4 | 4 | nt | nt | nt | nt | nt | nt | nt
CCOC(=O)CNC(=O)c1sc(NC(=O)c2ccccc2F)nc1C | 70* | -13 | 77* | 70* | 88* | -3 | 74* | 12* | -5 | 75* | 94* | 92* | 79*
CCc1nc2cc([N+](=O)[O-])c([N+](=O)[O-])cc2[nH]1 | 0 | 16 | 5 | -7 | 5 | 3 | nt | nt | nt | nt | nt | nt | nt
O=c1nc(Nc2ccccc2)oc2ccccc12 | -1 | -4 | 16 | 1 | 47 | 0 | nt | nt | nt | nt | nt | nt | nt
Nc1c(C(=O)c2ccccc2O)cnn1-c1ccc(S(=O)(=O)N2CCOCC2)cc1[N+](=O)[O-] | 6 | nt | -1 | 3 | 3 | nt | nt | nt | nt | nt | nt | nt | nt
O=[N+]([O-])c1cc(/C=N/NC(=S)Nc2ccccc2Cl)ccc1Cl | 1 | 17 | -18 | 1 | 10 | 1 | nt | nt | nt | nt | nt | nt | nt
Clc1ccc2nc(-c3ccc4c(c3)OCO4)cn2c1 | 24* | -416 | 75* | 78* | 79* | 0 | 73* | 71* | 29 | 86* | 70* | 64* | 11
Cc1ccc2cc(NC(=O)c3ccccc3)ccc2n1 | 18* | 3 | 62* | 53* | 64* | 2 | 15 | -3 | 8 | 43 | 81* | 74* | 63*
Cc1ccsc1/C=N/Nc1nc2ccccc2[nH]1 | 6 | -259 | nt | nt | nt | -8 | nt | nt | nt | nt | nt | nt | nt
COc1cccc(N/C=C/C(=O)c2ccc(C)cc2)c1 | 19* | -174 | 91* | 95* | 96* | -65 | 34* | 28* | 96* | 98* | 101* | 94* | 93*
Cc1ccc(C(=O)O/N=C(\N)c2ccccn2)cc1C | 61* | 19 | 98* | 93* | 98* | 5 | 71* | 84* | 95* | 95* | 101* | 96* | 86*
Cc1cc(F)ccc1NC(=O)C1CCCO1 (stereo not given) | -2 | 6 | -13 | -3 | 4 | 2 | nt | nt | nt | nt | nt | nt | nt
Cc1cccnc1NC(=O)NC(=O)c1ccc(C(C)(C)C)s1 | 0 | 6 | -20 | 14 | -2 | 0 | nt | nt | nt | nt | nt | nt | nt
OCC1C2c3ccccc3C(c3ccccc32)C1CO (stereo not given) | 1 | 19 | -4 | -3 | -10 | 0 | nt | nt | nt | nt | nt | nt | nt
Cc1cc(-n2c(C)cc(C(=O)CSc3ccc4c(c3)OCCO4)c2C)no1 | 4 | 12 | 1 | 1 | 12 | 0 | nt | nt | nt | nt | nt | nt | nt
COc1cccc(C(=O)c2c[nH]c(C(=O)NCCCN3CCOCC3)c2)c1 | 2 | -4 | -13 | -9 | 6 | 4 | nt | nt | nt | nt | nt | nt | nt
Cc1ccccc1NC(=S)Nc1cccc2cnccc12 | 73* | -152 | 98* | 88* | 86* | -14 | -3 | -7 | 16 | 33 | 19 | 10 | 6
CC(C)(C)NC(=O)c1ccc(NC(=O)CSc2ccccc2)cc1 | -1 | 13 | 4 | -11 | 2 | 3 | nt | nt | nt | nt | nt | nt | nt
CCCc1ccc(-c2ccc(F)c(N)c2)nc1 | 53* | -7 | 95* | 94* | 96* | 0 | 77* | 69* | 94* | 97* | 103* | 97* | 96*
COc1ccc(OC)c(CCNC(=O)c2ccc3c(c2)N(Cc2ccc(F)cc2)CCS3)c1 | 0 | -365 | -8 | -10 | 6 | 0 | nt | nt | nt | nt | nt | nt | nt
Cc1ccc(F)c(NC(=S)Nc2cccc3ccccc23)c1 | 18* | -453 | 88* | 83* | 45 | -15 | -6 | -9 | 10 | 10 | 1 | -5 | -3
CC(C)(C)c1ccc(C(=O)NCCOc2ccccc2)cc1 | 49* | 5 | 57* | 38 | 54* | 0 | 70* | 65* | -5 | 36 | 80* | nt | -1
Cc1ccc(C(=O)/C=C/Nc2ccccn2)cc1 | 66* | -220 | 95* | 93* | 97* | -11 | 96* | 91* | 94* | 98* | 102* | 96* | 62*
Cc1oc(=O)c(NC(=O)c2cccc(Cl)c2)cc1C(=O)c1ccccc1 | -3 | -59 | -12 | -11 | -4 | -5 | nt | nt | nt | nt | nt | nt | nt
Cc1ccccc1-c1nc(-c2ccccn2)no1 | 46* | 13 | 97* | 96* | 100* | -1 | 86* | 82* | 98* | 99* | 102* | 98* | 98*
SMILES | HSP90 inh | SENP8 block-1 | SENP6 inh | SENP8 block-2 | SENP7 block | SENP1 inh | HSP90 inh confirm | FLuc counter | SENP8 conf | SENP6 confirm | SENP7 conf | Casp3 select | Luc interf
Cc1cccc(C(=O)OCC(=O)Nc2ccc3c(c2)OCCO3)c1O | nt | -4 | -7 | 1 | -2 | 1 | nt | nt | nt | nt | nt | nt | nt
Cc1nnc(NC(=O)c2cccc(F)c2)s1 | 0 | 7 | 8 | -10 | 5 | 1 | nt | nt | nt | nt | nt | nt | nt
Cn1ncc(Cl)c1C(=O)Nc1ccc2c(c1)CCC2 | -2 | 0 | 45 | 5 | 44 | 2 | nt | nt | nt | nt | nt | nt | nt
Cc1ccc(C(=O)Nc2ccc3ccccc3c2)cc1 | 69* | 8 | 91* | 87* | 97* | 2 | 76* | 69* | 13 | 51* | 101* | 89* | 35
Cc1ccc(NC(=O)CSCC(=O)Nc2nnc(C)s2)cc1 | nt | 9 | -1 | -11 | 0 | 1 | nt | nt | nt | nt | nt | nt | nt
CCCCN(CCCC)S(=O)(=O)c1c(C)[nH]c(=O)[nH]c1=O | -2 | 8 | -16 | 0 | 14 | 1 | nt | nt | nt | nt | nt | nt | nt
O=C(Nc1nc2cc3c(cc2s1)OCCO3)c1ccco1 | 78* | -465 | 97* | 96* | 100* | -2 | 91* | 89* | 97* | 98* | 102* | 97* | 96*
